Assay results published in ChEMBL document CHEMBL1127499, “S-glucosylated hydantoins as new antiviral agents” (1994).

Experiments:
Type in all cases: functional
Vero [1] = assay: Cytotoxic dose of compound required to reduce the viability of normal uninfected vero cells by 50%.; conditions: Chlorocebus sabaeus, read-out: CD50 (the source's name)
Procedure, shortened: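 Uninfected Vero cells were grown with compound, and cytotoxicity was read as concentration-dependent inhibition of cell proliferation relative to control cultures. CD50 is the dose reducing viability by 50%, mean of three independent determinations.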

Vero [2] = assay: Antiviral activity against HSV-2 (Herpes simplex virus) in vero cells; conditions: Chlorocebus sabaeus, read-out: ED50 (the source's name)
Procedure, shortened: (§1)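 Vero target cells infected with HSV-1 McIntyre or HSV-2 MS for 2.5 h, washed, then mixed 1:50 with uninfected Vero cells preincubated 2.5 h with compound. Virus antigen in culture medium measured by HSV-1/HSV-2 antigen ELISA. ED50 is the dose giving 50% protection, mean of three independent determinations.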

[3] = Selectivity index against HSV-1 was determined as CD50/ED50 ratio
Procedure, shortened: (§2)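 CD50 (50% reduction of proliferation of uninfected Vero cells) divided by ED50 (50% protection against HSV-1 or HSV-2 in Vero cells, antigen ELISA after 5 days). Each is the mean of three independent determinations.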

[4] = Selectivity index against HSV-2 was determined as CD50/ED50 ratio; procedure, shortened: as §2
Vero [5] = assay: Antiviral activity against HSV-1 (Herpes simplex virus) in vero cells; conditions: Chlorocebus sabaeus, read-out: ED50 (the source's name); procedure, shortened: as §1

CC(=O)OCC1OC(SC2=N/C(=C\c3cccs3)C(=O)N2c2cccc(C)c2)C(OC(C)=O)C(OC(C)=O)C1OC(C)=O (stereo not drawn) gave a CC50 (Vero [1]) of 25 µM, an EC50 (Vero [2]) of 19 µM and a Selectivity index [3] of 2.5. The Selectivity index [4] was 1.3 and the EC50 (Vero [5]) was 10 µM.

CC(=O)OCC1OC(Sc2nc(/C=C3\C=Nc4ccccc43)c(O)n2-c2ccccc2)C(OC(C)=O)C(OC(C)=O)C1OC(C)=O (stereo not drawn) showed a CC50 (Vero [1]) greater than 100 µM, an EC50 (Vero [2]) of 40 µM and a Selectivity index [3] greater than 2.2. The Selectivity index [4] was greater than 2.5 and the EC50 (Vero [5]) was 46 µM.

Work on CCOC(=O)c1ccc(N2C(=O)/C(=C/c3cccs3)N=C2SC2OC(COC(C)=O)C(OC(C)=O)C(OC(C)=O)C2OC(C)=O)cc1 (stereo not drawn) yielded a CC50 (Vero [1]) of 46 µM, an EC50 (Vero [2]) of 46 µM and a Selectivity index [3] of 1.4. It also gave a Selectivity index [4] of 1 and an EC50 (Vero [5]) of 32 µM.

For COc1ccc(N2C(=O)/C(=C/c3cccs3)N=C2SC2OC(COC(C)=O)C(OC(C)=O)C(OC(C)=O)C2OC(C)=O)cc1 (stereo not drawn), the CC50 (Vero [1]) was 35 µM, the EC50 (Vero [2]) was 27 µM and the Selectivity index [3] was 1.3. For the same compound, the Selectivity index [4] was 1.3 and the EC50 (Vero [5]) was 27 µM.

Compound CC(=O)OCC1OC(SC2=NC(=C(C)C)C(=O)N2c2ccccc2)C(OC(C)=O)C(OC(C)=O)C1OC(C)=O (stereo not drawn) has a CC50 (Vero [1]) greater than 200 µM, an EC50 (Vero [2]) of 100 µM and a Selectivity index [3] greater than 1.6. The Selectivity index [4] was greater than 2 and the EC50 (Vero [5]) was 119 µM.

In the case of Nc1nc2c(ncn2COCCO)c(=O)[nH]1 [ACYCLOVIR], the CC50 (Vero [1]) is reported as greater than 50 µM, the EC50 (Vero [2]) is reported as 0.5 µM and the Selectivity index [3] is reported as greater than 100. The Selectivity index [4] was greater than 100 and the EC50 (Vero [5]) was 0.5 µM.

For CC(=O)OCC1OC(SC2=N/C(=C\c3cccs3)C(=O)N2c2ccc(Cl)cc2)C(OC(C)=O)C(OC(C)=O)C1OC(C)=O (stereo not drawn), the CC50 (Vero [1]) was 20 µM, the EC50 (Vero [2]) was 1 µM and the Selectivity index [3] was 33. For the same compound, the Selectivity index [4] was 20 and the EC50 (Vero [5]) was 0.6 µM.

Work on O=c1[nH]c(=O)n([C@H]2C[C@H](O)[C@@H](CO)O2)cc1/C=C/Br [BRIVUDINE] yielded a CC50 (Vero [1]) greater than 100 µM, an EC50 (Vero [2]) of 6.8 µM and a Selectivity index [3] greater than 333. The Selectivity index [4] was greater than 15 and the EC50 (Vero [5]) was 0.3 µM.

CC(=O)OCC1OC(SC2=N/C(=C\c3ccccc3)C(=O)N2c2ccccc2)C(OC(C)=O)C(OC(C)=O)C1OC(C)=O (stereo not drawn) showed a CC50 (Vero [1]) greater than 100 µM, an EC50 (Vero [2]) of 100 µM and an EC50 (Vero [5]) greater than 100 µM.

With CC(=O)OCC1OC(SC2=N/C(=C\c3cccs3)C(=O)N2c2ccccc2)C(OC(C)=O)C(OC(C)=O)C1OC(C)=O (stereo not drawn) the CC50 (Vero [1]) was 24 µM, the EC50 (Vero [2]) was 0.7 µM and the Selectivity index [3] was 60. The Selectivity index [4] was 34 and the EC50 (Vero [5]) was 0.4 µM.
